{
  "source": "paper PMC6432629",
  "about": "(The Prostate, 2016)",
  "key": {"PC3": {"system": "PC3", "experiment": "MTT cell proliferation", "conditions": "3-day exposure, media with 10% FBS"}, "MCF-7": {"system": "MCF-7", "experiment": "MTT cell proliferation", "conditions": "3-day exposure, media with 10% FBS"}, "FAP": {"molecular_target": "T1, FAP (Homo sapiens, UniProt Q12884)", "T1 sequence (Q12884 27-760 limits assumed)": "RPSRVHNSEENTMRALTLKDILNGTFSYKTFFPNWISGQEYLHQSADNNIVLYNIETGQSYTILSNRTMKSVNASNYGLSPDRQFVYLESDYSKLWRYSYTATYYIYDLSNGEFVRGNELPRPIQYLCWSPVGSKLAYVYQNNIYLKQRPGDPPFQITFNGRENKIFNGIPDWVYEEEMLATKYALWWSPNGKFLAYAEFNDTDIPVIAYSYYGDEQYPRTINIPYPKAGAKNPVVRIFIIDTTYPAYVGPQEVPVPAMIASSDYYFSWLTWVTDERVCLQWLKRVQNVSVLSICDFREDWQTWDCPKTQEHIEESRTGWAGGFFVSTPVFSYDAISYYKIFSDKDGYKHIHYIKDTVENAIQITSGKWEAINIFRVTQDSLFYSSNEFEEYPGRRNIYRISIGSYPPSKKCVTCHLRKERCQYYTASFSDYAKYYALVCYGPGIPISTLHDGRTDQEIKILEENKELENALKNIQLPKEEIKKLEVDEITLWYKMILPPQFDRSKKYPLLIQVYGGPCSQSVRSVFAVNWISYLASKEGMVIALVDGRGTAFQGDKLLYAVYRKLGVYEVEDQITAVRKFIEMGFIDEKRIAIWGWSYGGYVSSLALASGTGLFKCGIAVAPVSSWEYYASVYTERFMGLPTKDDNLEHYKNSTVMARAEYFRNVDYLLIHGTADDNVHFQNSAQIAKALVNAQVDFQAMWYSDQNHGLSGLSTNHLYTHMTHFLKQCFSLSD", "experiment": "FAP-mediated hydrolysis of prodrugs ex vivo", "format": "in vitro ADME", "conditions": "purified FAP 300 nM, 37°C, up to 24 hr"}, "FAP and DPPIV": {"system": "FAP and DPPIV", "experiment": "Tandem hydrolysis by mixture of purified FAP and DPPIV", "format": "in vitro ADME", "conditions": "FAP 300 nM + DPPIV 30 nM, 37°C, HPLC and MS", "method_in_brief": "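FAP expressed in Schneider S2 cells (induced with 500 μM CuSO4) and purified from supernatant on Ni-NTA; DPPIV is human recombinant from sf9 cells. Enzymes (FAP 300 nM, DPPIV 30 nM) in 100 mM Tris, 100 mM NaCl, pH 7.8. Substrate from 10 mM DMSO stock, 250 μM final, 2.5% DMSO. Shaken at 37°C for 24 hr; time-point aliquots quenched in cold acetonitrile, then HPLC and MS.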"}, "[1]": {"experiment": "Stability of prodrug 11 in human plasma", "format": "in vitro ADME", "conditions": "human plasma (EDTA), 400 μM, 37°C, 24 hr, methanol precipitation, HPLC and MS", "method_in_brief": "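Compound from 10 mM DMSO stock was added to EDTA-anticoagulated human plasma, with a PBS control at the same concentration. Incubated at 37°C for 24 hr. At time points, 100 μl aliquots received 200 μl cold methanol, sat on ice 10 min, and were centrifuged at 13,000 rpm for 6 min. Supernatant analysed by HPLC and mass spectrometry.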"}, "PrEC cells": {"system": "PrEC cells", "experiment": "Cytotoxicity in normal prostatic epithelial cells in serum free media"}, "LNCaP": {"system": "LNCaP", "experiment": "MTT cell proliferation", "conditions": "3-day exposure, media with 10% FBS"}, "MDA-MB-231": {"system": "MDA-MB-231", "experiment": "MTT cell proliferation", "format": "cell-based, human", "conditions": "3-day exposure, media with 10% FBS"}},
  "note": "Numbered stars: 1 amine (or outer) side, 2 acyl side, 3 side chain; on linkers, the order of the positions; unused ones are H or OH. Square brackets hold non-standard residues; d marks the D form. Peptide text beside a SMILES is read from it. * marks the point of attachment. Emetine(N2') = CC[C@H]1CN2CCc3cc(OC)c(OC)cc3[C@@H]2C[C@@H]1C[C@@H]1c2cc(OC)c(OC)cc2CCN1*; PABC = O=C(OCc1ccc(N[*:1])cc1)[*:2]",
  "data": [
    {"smiles": "CC[C@H]1CN2CCc3cc(OC)c(OC)cc3[C@@H]2C[C@@H]1C[C@@H]1c2cc(OC)c(OC)cc2CCN1C(=O)OCc1ccc(NC(=O)[C@@H]2CCCN2C(=O)[C@H](C)NC(=O)[C@@H]2CCCN2C(=O)CNC(=O)[C@H](C)NC(=O)[C@@H]2CCCN2C(=O)CNC(=O)[C@H](CO)NC(=O)[C@H](C)NC(C)=O)cc1", "note": "[Compound 11] (Ac-ASGPAGPAP[PABC]-{Emetine(N2')})", "values": [
      {"measurement": "cytotoxicity / IC50 compared with emetine, PC3 (in words)", "setting": "PC3", "value": "identical to that for emetine"},
      {"measurement": "cytotoxicity / IC50 compared with emetine, MCF-7 (in words)", "setting": "MCF-7", "value": "identical to that for emetine"},
      {"measurement": "cleavage by recombinant purified FAP (in words)", "setting": "FAP", "value": "progressively cleaved to the intermediate (precursor) 10"},
      {"measurement": "% emetine formed from 11, 2 hr", "setting": "FAP and DPPIV; 2 hr", "value": 22, "unit": "%"},
      {"measurement": "% precursor 10 formed from 11, 2 hr", "setting": "FAP and DPPIV; 2 hr", "value": 56, "unit": "%"},
      {"measurement": "% emetine formed from 11, 4 hr", "setting": "FAP and DPPIV; 4 hr", "value": 36, "unit": "%"},
      {"measurement": "% precursor 10 formed from 11, 4 hr", "setting": "FAP and DPPIV; 4 hr", "value": 58, "unit": "%"},
      {"measurement": "% precursor 10 in solution, 24 hr", "setting": "FAP and DPPIV; 24 hr", "value": 25, "unit": "%"},
      {"measurement": "precursor 10 or emetine detected after incubation in human plasma", "setting": "[1]", "value": "No detectable amount"},
      {"measurement": "cytotoxicity to PrEC at 100 nM and 1,000 nM (in words)", "setting": "PrEC cells; 3-day exposure, keratinocyte serum free media, no FAP or DPPIV", "value": "not cytotoxic"},
      {"measurement": "IC50", "setting": "PrEC cells; read-out: calculated IC50 in the PrEC cell lines, 3-day exposure, expanded dose range, serum free media, absence of FAP and DPPIV", "value": 7.73, "unit": "µM"},
      {"measurement": "fold less cytotoxic than emetine in PrEC", "setting": "PrEC cells; serum free media, absence of FAP and DPPIV", "value": "more than 200 fold"},
      {"measurement": "cytotoxicity / IC50 compared with emetine, LNCaP (in words)", "setting": "LNCaP", "value": "identical to that for emetine"},
      {"measurement": "IC50 compared with emetine, MDA-MB-231 (in words)", "setting": "MDA-MB-231", "value": "identical to that for emetine"}
    ]}
  ]
}
